Measurements taken from ChEMBL document CHEMBL5724801, “EUbOPEN Chemogenomics Library - Multiplex” (2024).
Values joined by “and” are separate entries in the source; they are usually repeats but may differ in a detail not shown here. Identical values can stand only once.

Assays:
HEK-293T = assay: Multiplex assay against HEK293T; format: toxicity, cell-based; conditions: human
Outline: (§1)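 With compound added, live cells were imaged on a CQ1 microscope at 37°C and 5% CO2; staining with Hoechst33342, BioTracker Green Microtubule Cytoskeleton Dye, MitoTracker Red and Annexin V Alexa Fluor 680 had been done at seeding. The CellPathfinder machine-learning gating scheme split cells into Hoechst high-intensity objects or normal cells, normal cells into healthy, pyknosed or fragmented nuclei, and pyknosed cells into mitotic or apoptotic. The tubulin, mitochondrial-mass and membrane-permeability phenotypes are per cents of healthy-nucleus cells.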

U2OS = assay: Multiplex assay against U2OS; format: toxicity, cell-based; conditions: human; outline: as §1
[1] = 24 h, 10 µM, compound concentration 10 uM
[2] = 48 h, 1 µM, compound concentration 1 uM
[3] = 48 h, 10 µM, compound concentration 10 uM
[4] = 12 h, 1 µM, compound concentration 1 uM
[5] = 12 h, 10 µM, compound concentration 10 uM
[6] = 24 h, 1 µM, compound concentration 1 uM

Nc1nc(CC(=O)Nc2ccc(CCNC[C@H](O)c3ccccc3)cc2)cs1 [MIRABEGRON]
Population Apoptotic (%) (HEK-293T; [1]): 31% and 35% | Population Fragmented Nuclei (%) (HEK-293T; [1]): 8% and 9% | Population Healthy Nuclei (%) (HEK-293T; [1]): 77% and 82% | Population Hoechst High Intensity Objects (%) (HEK-293T; [1]): 4% and 5% | Population Membrane Permeable-Phenotype (%) (HEK-293T; [1]): 0% | Population Mitochondria Different-Phenotype (%) (HEK-293T; [1]): 32% and 49% | Population Mitotic Cells (%) (HEK-293T; [1]): 68% and 64% | Population Normal (%) (HEK-293T; [1]): 95% and 94% | Population Pyknosed Nuclei (%) (HEK-293T; [1]): 13% and 7% | Population Tubulin-Different-Phenotype (%) (HEK-293T; [1]): 23% | Total Cell Count (HEK-293T; [1]): 552 and 524 | Population Apoptotic (%) (HEK-293T; [2]): 18% and 28% | Population Fragmented Nuclei (%) (HEK-293T; [2]): 13% and 17% | Population Healthy Nuclei (%) (HEK-293T; [2]): 80% and 76% | Population Hoechst High Intensity Objects (%) (HEK-293T; [2]): 1% and 0% | Population Membrane Permeable-Phenotype (%) (HEK-293T; [2]): 1% | Population Mitochondria Different-Phenotype (%) (HEK-293T; [2]): 14% and 21% | Population Mitotic Cells (%) (HEK-293T; [2]): 81% and 71% | Population Normal (%) (HEK-293T; [2]): 98% and 99% | Population Pyknosed Nuclei (%) (HEK-293T; [2]): 5% | Population Tubulin-Different-Phenotype (%) (HEK-293T; [2]): 10% | Total Cell Count (HEK-293T; [2]): 1141 and 662 | Population Apoptotic (%) (HEK-293T; [3]): 26% and 28% | Population Fragmented Nuclei (%) (HEK-293T; [3]): 12% | Population Healthy Nuclei (%) (HEK-293T; [3]): 78% and 80% | Population Hoechst High Intensity Objects (%) (HEK-293T; [3]): 3% and 2% | Population Membrane Permeable-Phenotype (%) (HEK-293T; [3]): 0% | Population Mitochondria Different-Phenotype (%) (HEK-293T; [3]): 25% and 30% | Population Mitotic Cells (%) (HEK-293T; [3]): 73% and 71% | Population Normal (%) (HEK-293T; [3]): 96% and 97% | Population Pyknosed Nuclei (%) (HEK-293T; [3]): 8% and 6% | Population Tubulin-Different-Phenotype (%) (HEK-293T; [3]): 16% and 15% | Total Cell Count (HEK-293T; [3]): 818 and 750 | Population Apoptotic (%) (U2OS; [4]): 86% and 100% | Population Fragmented Nuclei (%) (U2OS; [4]): 24% and 13% | Population Healthy Nuclei (%) (U2OS; [4]): 62% and 74% | Population Hoechst High Intensity Objects (%) (U2OS; [4]): 1% and 0% | Population Membrane Permeable-Phenotype (%) (U2OS; [4]): 6% and 5% | Population Mitochondria Different-Phenotype (%) (U2OS; [4]): 3% and 2% | Population Mitotic Cells (%) (U2OS; [4]): 13% and 0% | Population Normal (%) (U2OS; [4]): 98% and 99% | Population Pyknosed Nuclei (%) (U2OS; [4]): 12% | Population Tubulin-Different-Phenotype (%) (U2OS; [4]): 4% and 5% | Total Cell Count (U2OS; [4]): 240 and 107 | Population Apoptotic (%) (U2OS; [5]): 86% and 66% | Population Fragmented Nuclei (%) (U2OS; [5]): 18% and 21% | Population Healthy Nuclei (%) (U2OS; [5]): 70% and 71% | Population Hoechst High Intensity Objects (%) (U2OS; [5]): 1% and 0% | Population Membrane Permeable-Phenotype (%) (U2OS; [5]): 6% and 7% | Population Mitochondria Different-Phenotype (%) (U2OS; [5]): 2% and 3% | Population Mitotic Cells (%) (U2OS; [5]): 13% and 33% | Population Normal (%) (U2OS; [5]): 98% and 99% | Population Pyknosed Nuclei (%) (U2OS; [5]): 11% and 6% | Population Tubulin-Different-Phenotype (%) (U2OS; [5]): 4% and 1% | Total Cell Count (U2OS; [5]): 319 and 136 | Population Apoptotic (%) (U2OS; [6]): 82% and 58% | Population Fragmented Nuclei (%) (U2OS; [6]): 21% and 11% | Population Healthy Nuclei (%) (U2OS; [6]): 70% and 79% | Population Hoechst High Intensity Objects (%) (U2OS; [6]): 2% and 0% | Population Membrane Permeable-Phenotype (%) (U2OS; [6]): 4% and 9% | Population Mitochondria Different-Phenotype (%) (U2OS; [6]): 2% and 3% | Population Mitotic Cells (%) (U2OS; [6]): 17% and 41% | Population Normal (%) (U2OS; [6]): 97% and 99% | Population Pyknosed Nuclei (%) (U2OS; [6]): 8% and 9% | Population Tubulin-Different-Phenotype (%) (U2OS; [6]): 3% and 7% | Total Cell Count (U2OS; [6]): 289 and 125 | Population Apoptotic (%) (U2OS; [1]): 86% and 76% | Population Fragmented Nuclei (%) (U2OS; [1]): 17% and 20% | Population Healthy Nuclei (%) (U2OS; [1]): 75% and 71% | Population Hoechst High Intensity Objects (%) (U2OS; [1]): 1% | Population Membrane Permeable-Phenotype (%) (U2OS; [1]): 5% and 9% | Population Mitochondria Different-Phenotype (%) (U2OS; [1]): 3% and 5% | Population Mitotic Cells (%) (U2OS; [1]): 13% and 23% | Population Normal (%) (U2OS; [1]): 98% | Population Pyknosed Nuclei (%) (U2OS; [1]): 7% | Population Tubulin-Different-Phenotype (%) (U2OS; [1]): 3% and 4% | Total Cell Count (U2OS; [1]): 405 and 167 | Population Apoptotic (%) (U2OS; [2]): 84% and 78% | Population Fragmented Nuclei (%) (U2OS; [2]): 17% and 12% | Population Healthy Nuclei (%) (U2OS; [2]): 72% and 74% | Population Hoechst High Intensity Objects (%) (U2OS; [2]): 2% | Population Membrane Permeable-Phenotype (%) (U2OS; [2]): 4% and 8% | Population Mitochondria Different-Phenotype (%) (U2OS; [2]): 3% | Population Mitotic Cells (%) (U2OS; [2]): 15% and 21% | Population Normal (%) (U2OS; [2]): 97% | Population Pyknosed Nuclei (%) (U2OS; [2]): 9% and 13% | Population Tubulin-Different-Phenotype (%) (U2OS; [2]): 3% and 7% | Total Cell Count (U2OS; [2]): 394 and 179 | Population Apoptotic (%) (U2OS; [3]): 87% and 70% | Population Fragmented Nuclei (%) (U2OS; [3]): 14% | Population Healthy Nuclei (%) (U2OS; [3]): 74% and 78% | Population Hoechst High Intensity Objects (%) (U2OS; [3]): 2% | Population Membrane Permeable-Phenotype (%) (U2OS; [3]): 5% and 3% | Population Mitochondria Different-Phenotype (%) (U2OS; [3]): 2% and 3% | Population Mitotic Cells (%) (U2OS; [3]): 12% and 29% | Population Normal (%) (U2OS; [3]): 97% | Population Pyknosed Nuclei (%) (U2OS; [3]): 10% and 7% | Population Tubulin-Different-Phenotype (%) (U2OS; [3]): 2% and 1% | Total Cell Count (U2OS; [3]): 534 and 232
